Results as given in ChEMBL document CHEMBL4627406, “Amino Acids Bearing Aromatic or Heteroaromatic Substituents as a New Class of Ligands for the Lysosomal Sialic Acid Transporter Sialin” (J Med Chem, 2020).
Active and inactive are the calls of the source. The rule behind the calls is not given here.

Legend:
Sialin (Homo sapiens) [1] = target: T1, Sialin (Homo sapiens) (UniProt Q9NRA2); assay: Inhibition of human recombinant-Sialin expressed in HEK293 cells assessed as reduction in [3H]Neu5Ac uptake at 30 to 300 uM incubated for 15 mins by liquid scintillation counting method; type: cell-based
T1 sequence (whole entry): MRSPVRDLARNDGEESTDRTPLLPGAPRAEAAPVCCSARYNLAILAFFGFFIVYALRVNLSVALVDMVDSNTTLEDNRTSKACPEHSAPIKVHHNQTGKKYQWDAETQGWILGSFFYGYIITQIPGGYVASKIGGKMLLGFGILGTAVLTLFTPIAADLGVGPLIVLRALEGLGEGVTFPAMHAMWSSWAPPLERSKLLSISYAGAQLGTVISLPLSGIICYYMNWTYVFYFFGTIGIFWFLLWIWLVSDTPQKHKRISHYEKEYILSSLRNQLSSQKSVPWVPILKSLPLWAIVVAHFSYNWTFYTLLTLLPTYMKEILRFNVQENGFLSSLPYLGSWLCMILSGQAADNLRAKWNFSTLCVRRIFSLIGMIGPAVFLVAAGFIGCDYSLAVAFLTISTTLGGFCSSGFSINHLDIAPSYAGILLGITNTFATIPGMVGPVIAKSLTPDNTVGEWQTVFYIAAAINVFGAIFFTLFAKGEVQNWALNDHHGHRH
Method in brief: (§1)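 HEK293 cells expressing EGFP-human sialin L22G/L23G (sorting mutant at the plasma membrane), assayed 2 days after lipofection. Uptake of [3H]Neu5Ac (12.5 nM) over 15 min at room temperature in MES-Na+ pH 5.0 with inhibitor added together with tracer. Cells washed twice ice-cold, radioactivity counted by liquid scintillation. Dose-response run in triplicate, two to three independent experiments.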

Sialin (Homo sapiens) [2] = target: T1, Sialin (Homo sapiens); assay: Inhibition of human recombinant-Sialin expressed in HEK293 cells assessed as reduction in [3H]Neu5Ac uptake at 30 uM incubated for 15 mins by liquid scintillation counting method; type: cell-based; method in brief: as §1
[3] = target: Proton-coupled amino acid transporter 1 (Homo sapiens) (UniProt Q7Z2H8); assay: Inhibition of human LYAAT1 at 100 uM relative to control
Chain of Proton-coupled amino acid transporter 1 (Homo sapiens) (Q7Z2H8 whole entry): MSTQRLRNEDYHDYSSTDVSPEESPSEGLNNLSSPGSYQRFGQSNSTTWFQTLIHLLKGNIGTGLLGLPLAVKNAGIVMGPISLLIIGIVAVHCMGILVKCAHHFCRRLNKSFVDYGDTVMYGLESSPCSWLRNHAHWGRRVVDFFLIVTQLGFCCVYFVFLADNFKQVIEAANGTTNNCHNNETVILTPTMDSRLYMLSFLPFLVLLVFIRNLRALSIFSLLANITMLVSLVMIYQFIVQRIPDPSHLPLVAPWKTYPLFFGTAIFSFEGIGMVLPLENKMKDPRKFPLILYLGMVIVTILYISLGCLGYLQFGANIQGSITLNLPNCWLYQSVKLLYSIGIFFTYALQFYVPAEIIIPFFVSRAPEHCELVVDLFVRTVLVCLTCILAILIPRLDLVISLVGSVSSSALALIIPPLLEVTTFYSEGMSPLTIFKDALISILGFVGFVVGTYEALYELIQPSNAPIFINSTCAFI

[4] = target: T2, Cystinosin (Homo sapiens) (UniProt O60931); assay: Inhibition of human cystinosin at 100 uM relative to control
T2 sequence (whole entry): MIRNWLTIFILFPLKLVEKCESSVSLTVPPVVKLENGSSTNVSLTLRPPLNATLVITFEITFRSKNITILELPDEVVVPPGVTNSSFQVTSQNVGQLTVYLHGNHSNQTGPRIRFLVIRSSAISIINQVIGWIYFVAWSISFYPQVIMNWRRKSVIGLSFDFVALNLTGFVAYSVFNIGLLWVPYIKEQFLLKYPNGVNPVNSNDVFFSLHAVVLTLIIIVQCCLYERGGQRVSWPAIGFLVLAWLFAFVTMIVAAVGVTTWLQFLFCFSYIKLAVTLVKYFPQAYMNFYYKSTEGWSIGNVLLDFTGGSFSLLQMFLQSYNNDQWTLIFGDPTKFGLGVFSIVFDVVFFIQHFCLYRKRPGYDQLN
Method in brief: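 Human cystinosin and rat LYAAT1 expressed at the plasma membrane of HEK293 cells, assayed one day after lipofection in MES-Na+ pH 5.0. Substrates were [14C]cystine (20 μM) for cystinosin and [3H]proline (100 μM) for LYAAT1. Test agent present during uptake, run in parallel with sialin. Triplicate measurements, three independent experiments.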

Sialin (Homo sapiens) [5] = target: T1, Sialin (Homo sapiens); assay: Inhibition of human recombinant-Sialin expressed in HEK293 cells assessed as reduction in [3H]Neu5Ac uptake at 100 uM incubated for 15 mins by liquid scintillation counting method; type: cell-based; method in brief: as §1
HEK293 [6] = assay: Substrate activity at EGFP-fused human Sialin L22G/L23G mutant expressed in HEK293 cells in acidic medium using tritiated compound at 2 to 100 uM by liquid scintillation counting method; type: cell-based
Method in brief: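 [3H]-labelled test ligand uptake measured in HEK293 cells expressing EGFP-sialin L22G/L23G versus mock (EGFP) cells, as for Neu5Ac uptake, using 2 μM tracer. For comparison, [3H]Neu5Ac was measured at 100 μM. Acidic MES pH 5.0 medium, liquid scintillation counting.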

Sialin (Homo sapiens) [7] = target: T1, Sialin (Homo sapiens); assay: Non-competitive inhibition of human recombinant-Sialin expressed in HEK293 cells assessed as reduction in Vmax for [3H]Neu5Ac uptake at 10 uM incubated for 15 mins by liquid scintillation counting method relative to control; type: cell-based
Sialin (Homo sapiens) [8] = target: T1, Sialin (Homo sapiens); assay: Inhibition of human recombinant-Sialin expressed in HEK293 cells assessed as reduction in [3H]Neu5Ac transport at 120 uM pre-incubated for 15 mins at pH 5.5 followed by 15 or 30 mins wash at pH 7 at room temperature by liquid scintillation counting method relative to control; type: cell-based
Sialin (Homo sapiens) [9] = target: T1, Sialin (Homo sapiens); assay: Ratio of Km for Neu5Ac to Ic50 for test compound for inhibition of human recombinant-Sialin expressed in HEK293 cells assessed as reduction in [3H]Neu5Ac uptake at 30 to 300 uM incubated for 15 mins by liquid scintillation counting method; type: cell-based
Sialin (Homo sapiens) [10] = target: T1, Sialin (Homo sapiens); assay: Inhibition of human recombinant-Sialin expressed in HEK293 cells assessed as reduction in [3H]Neu5Ac transport pre-incubated for 15 mins at pH 5.5 followed by 15 mins wash at pH 7 at room temperature by liquid scintillation counting method relative to control; type: cell-based
HEK293 [11] = assay: Substrate activity mRFP-tagged human recombinant-Sialin L22G/L23G mutant expressed in HEK293 cells assessed as induction of cytosolic acidification by measuring E2GFP fluorescence at 10 mM at pH 5.5; type: cell-based
Method in brief: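 HEK293 cells co-expressing the ratiometric pH probe E2GFP and mRFP-tagged human sialin L22G/L23G. Cytosolic acidification from sialin-mediated H+ co-transport was read by E2GFP fluorescence after application at pH 5.5 of Neu5Ac (10 mM) or test ligand (30 μM).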

Sialin (Homo sapiens) [12] = target: T1, Sialin (Homo sapiens); assay: Trans-stimulation of human recombinant-Sialin expressed in HEK293 cells assessed as [3H]Neu5Ac transport at 5 mM pre-incubated for 15 mins at pH 5.5 followed by 15 or 30 mins wash at pH 7 at room temperature by liquid scintillation counting method; type: cell-based

| SMILES | inhibition (Sialin (Homo sapiens) [1]) | inhibition (Sialin (Homo sapiens) [2]) | further results |
| --- | --- | --- | --- |
| CC(C)C[C@H](NC(=O)OCC1c2ccccc2-c2ccccc21)C(=O)O | Dose-dependent effect | Active | inhibition [3]: Active; inhibition [4]: Active; inhibition (Sialin (Homo sapiens) [5]): 100%; Activity (HEK293 [6]): inactive; inhibition (Sialin (Homo sapiens) [7]): 56%; inhibition (Sialin (Homo sapiens) [8]): 55% |
| O=C(NCCCC[C@H](NC(=O)OCC1c2ccccc2-c2ccccc21)C(=O)O)OCC1c2ccccc2-c2ccccc21 |  | inactive |  |
| O=C(N[C@@H](CSCc1ccccc1)C(=O)O)OCC1c2ccccc2-c2ccccc21 |  | inactive |  |
| CC(C)(C)OC(=O)C[C@H](NC(=O)OCC1c2ccccc2-c2ccccc21)C(=O)O |  | Active |  |
| CC(C)CC(NC(=O)OCC1c2ccccc2-c2ccccc21)C(=O)O (stereo unspecified) |  | Active |  |
| COC(=O)CC[C@H](NC(=O)OCC1c2ccccc2-c2ccccc21)C(=O)O | Dose-dependent effect | Active |  |
| CC(C)(C)Oc1ccc(C[C@H](NC(=O)OCC2c3ccccc3-c3ccccc32)C(=O)O)cc1 |  | Active |  |
| CN(Cc1cnc2nc(N)nc(N)c2n1)c1ccc(C(=O)N[C@@H](CCC(=O)O)C(=O)O)cc1 | Active |  |  |
| CN(C)c1ccc2c(CC(=O)NCCCC[C@H](NC(=O)OCC3c4ccccc4-c4ccccc43)C(=O)O)cc(=O)oc2c1 |  | Active |  |
| CC(C)C[C@H](NC(=O)N1CCCCCC1)C(=O)N[C@H](Cc1cn(C)c2ccccc12)C(=O)N[C@H](Cc1ccccn1)C(=O)O |  |  | Ratio (Sialin (Homo sapiens) [9]): 50; inhibition (Sialin (Homo sapiens) [10]): inactive |
| CC[C@H](C)[C@H](NC(=O)OCC1c2ccccc2-c2ccccc21)C(=O)O |  | Active |  |
| O=C(NCCCC[C@H](NC(=O)OCc1cc(=O)oc2cc(O)ccc12)C(=O)O)OCc1ccccc1 |  | Active |  |
| CC(C)(C)OC(=O)NCc1ccc(C[C@@H](NC(=O)OCC2c3ccccc3-c3ccccc32)C(=O)O)cc1 | Active |  |  |
| Cc1cc(C)cc(C(=O)N(C)[C@H](Cc2ccc(-c3ccccc3)cc2)C(=O)N[C@@H](Cc2c[nH]c3ccccc23)C(=O)O)c1 | Active |  |  |
| O=C(N[C@@H](Cc1ccccc1)C(=O)O)OCC1c2ccccc2-c2ccccc21 |  | Active |  |
| CC(C)(C)SC[C@H](NC(=O)OCC1c2ccccc2-c2ccccc21)C(=O)O |  | Active |  |

| SMILES | inhibition (Sialin (Homo sapiens) [1]) | inhibition (Sialin (Homo sapiens) [2]) | further results |
| --- | --- | --- | --- |
| O=C(NCCCC[C@H](NC(=O)OCC1c2ccccc2-c2ccccc21)C(=O)O)OCc1ccccc1 | Active |  |  |
| O=C(O)CN(CC(=O)O)c1ccccc1OCCOc1ccccc1N(CC(=O)O)CC(=O)O | Active |  |  |
| COc1ccc(CSC[C@H](NC(=O)OCC2c3ccccc3-c3ccccc32)C(=O)O)cc1 |  | Active |  |
| O=C(OCc1cc(=O)oc2cc(O)ccc12)OCC1c2ccccc2-c2ccccc21 |  | inactive |  |
| O=C(O)CN(CC(=O)O)Cc1cc2c(cc1O)Oc1cc(O)c(CN(CC(=O)O)CC(=O)O)cc1C21OC(=O)c2ccccc21 | Active |  |  |
| CC(=O)N[C@H]1[C@H]([C@H](O)[C@H](O)CO)OC(O)(C(=O)O)C[C@@H]1O (stereo partly specified) | Active |  | Activity (HEK293 [6]): Active; Activity (HEK293 [11]): Active; Activity (Sialin (Homo sapiens) [12]): 130% |
| COc1ccc2c(CSC[C@H](NC(=O)OCC3c4ccccc4-c4ccccc43)C(=O)O)cc(=O)oc2c1 | Dose-dependent effect | Active |  |
| CN(C)c1ccc2c(CC(=O)N[C@@H](CCCCNC(=O)OCc3ccccc3)C(=O)O)cc(=O)oc2c1 |  | Active |  |
| O=C(O)[C@@H]1OCCOCCO[C@@H](C(=O)O)[C@H](C(=O)O)OCCOCCO[C@H]1C(=O)O | Active |  |  |
| CCN(CC)c1ccc2c(CC(=O)N[C@@H](CCCCNC(=O)OCc3ccccc3)C(=O)O)cc(=O)oc2c1 |  | Active |  |
| O=C(Cc1cc(=O)oc2cc(O)ccc12)N[C@@H](CCCCNC(=O)OCc1ccccc1)C(=O)O |  | Active |  |
| O=C(N[C@@H](CSCc1cc(=O)oc2cc(O)c(Cl)cc12)C(=O)O)OCC1c2ccccc2-c2ccccc21 | Dose-dependent effect | Active |  |
| O=C(NCCCC[C@H](NC(=O)c1cc(=O)[nH]c2ccccc12)C(=O)O)OCc1ccccc1 |  | inactive |  |
| O=C(Cc1cc(=O)oc2c3c4c(cc12)CCCN4CCC3)N[C@@H](CCCCNC(=O)OCc1ccccc1)C(=O)O |  | Active |  |
| O=C(N[C@@H](CS)C(=O)O)OCC1c2ccccc2-c2ccccc21 |  | Active |  |
| O=C(O)[C@@H]1CCCN1C(=O)OCC1c2ccccc2-c2ccccc21 |  | inactive |  |
